Data as given in ChEMBL document CHEMBL4823277, “Novel chalcone-conjugated, multi-flexible end-group coumarin thiazole hybrids as potential antibacterial repressors against methicillin-resistant Staphylococcus aureus” (Eur J Med Chem, 2021).
Converted amounts (≈) assume the structure as drawn. The source made the active and inactive calls. No cut-off for these calls is given here.

What was measured:
Staphylococcus aureus [1] = experiment: Antibacterial activity against methicillin-resistant Staphylococcus aureus N315 by microbroth dilution method; assay type: functional
Outline: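 Minimum inhibitory concentration against MRSA N315 determined by micro broth dilution in microdilution plates.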

Enterococcus faecalis [2] = experiment: Antibacterial activity against Enterococcus faecalis by microbroth dilution method; assay type: functional
Staphylococcus aureus [3] = experiment: Antibacterial activity against Staphylococcus aureus by microbroth dilution method; assay type: functional
Staphylococcus aureus [4] = experiment: Antibacterial activity against Staphylococcus aureus ATCC 25923 by microbroth dilution method; assay type: functional
Staphylococcus aureus [5] = experiment: Antibacterial activity against Staphylococcus aureus ATCC 29213 by microbroth dilution method; assay type: functional
Klebsiella pneumoniae [6] = experiment: Antibacterial activity against Klebsiella pneumonia by microbroth dilution method; assay type: functional
Escherichia coli [7] = experiment: Antibacterial activity against Escherichia coli by microbroth dilution method; assay type: functional
Pseudomonas aeruginosa [8] = experiment: Antibacterial activity against Pseudomonas aeruginosa by microbroth dilution method; assay type: functional
Acinetobacter baumannii = experiment: Antibacterial activity against Acinetobacter baumannii by microbroth dilution method; assay type: functional
Pseudomonas aeruginosa [9] = experiment: Antibacterial activity against Pseudomonas aeruginosa ATCC 27853 by microbroth dilution method; assay type: functional
Escherichia coli [10] = experiment: Antibacterial activity against Escherichia coli ATCC 25922 by microbroth dilution method; assay type: functional
Staphylococcus aureus [11] = experiment: Bactericidal activity against methicillin-resistant Staphylococcus aureus assessed as decrease in viable cells at 4 times MIC measured after 2 hrs by time kill assay; assay type: functional
Outline: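 Time-kill kinetics against MRSA at 4 × MIC. Viable cells were counted as CFU/mL over time, including the 2 h point.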

L02 = experiment: Cytotoxicity against human L02 cells assessed as effect on cell viability up to 500 ug/ml by MTT assay; assay type: cell-based; details: dose <=500 µg/ml
Outline: (§1)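 MTT viability assay on human hepatocyte LO2 cells and RAW 264.7 cells. The test hybrid was applied over a rising concentration series up to 500. The read-out was the percentage of living cells.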

RAW264.7 = experiment: Cytotoxicity against mouse RAW264.7 cells assessed as effect on cell viability up to 500 ug/ml by MTT assay; assay type: cell-based; details: dose <=500 µg/ml; outline: as §1
Cell membrane = experiment: Induction of membrane permeabilization in methicillin resistant Staphylococcus aureus at 12 times MIC measured after 60 mins by propidium iodide staining based fluorescence assay
Outline: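 PI–DNA fluorescence intensity was followed over time up to and beyond 60 min, compared with an untreated control.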

Staphylococcus aureus [12] = experiment: Antibacterial activity against methicillin-resistant Staphylococcus aureus up to 50 ug/ml measured after 7 passages by resistance development assay; assay type: functional, organism-based; details: dose microg/ml <=50
DNA [13] = experiment: Binding affinity to methicillin-resistant Staphylococcus aureus DNA assessed as maximum absorption peak at 260 nm by UV-vis spectroscopy; assay type: nucleic-acid assay
DNA [14] = experiment: Binding affinity to methicillin-resistant Staphylococcus aureus DNA assessed as decrease in absorption of compound-DNA complex by UV-vis spectroscopy; assay type: nucleic-acid assay
DNA [15] = experiment: Binding affinity to methicillin-resistant Staphylococcus aureus DNA assessed as compound-DNA interaction causing DNA replication blockage by neutral red uptake assay; assay type: nucleic-acid assay
Enterococcus faecalis [16] = experiment: Potentiation of norfloxacin-induced antibacterial activity against Enterococcus faecalis assessed as norfloxacin MIC; assay type: functional
Klebsiella pneumoniae [17] = experiment: Potentiation of norfloxacin-induced antibacterial activity against Klebsiella pneumoniae assessed as norfloxacin MIC; assay type: functional
Escherichia coli [18] = experiment: Potentiation of norfloxacin-induced antibacterial activity against Escherichia coli assessed as norfloxacin MIC; assay type: functional
Staphylococcus aureus [19] = experiment: Synergistic antibacterial activity against methicillin resistant Staphylococcus aureus N315 assessed as fractional inhibitory concentration index in presence of norfloxacin; assay type: functional
Enterococcus faecalis [20] = experiment: Indifferent antibacterial activity against Enterococcus faecalis assessed as fractional inhibitory concentration index in presence of norfloxacin; assay type: functional
Klebsiella pneumoniae [21] = experiment: Additive antibacterial activity against Klebsiella pneumoniae assessed as fractional inhibitory concentration index in presence of norfloxacin; assay type: functional
Escherichia coli [22] = experiment: Additive antibacterial activity against Escherichia coli assessed as fractional inhibitory concentration index in presence of norfloxacin; assay type: functional

SMILES | MIC (Staphylococcus aureus [1]) | MIC (Enterococcus faecalis [2]) | MIC (Staphylococcus aureus [3]) | MIC (Staphylococcus aureus [4]) | MIC (Staphylococcus aureus [5]) | MIC (Klebsiella pneumoniae [6]) | MIC (Escherichia coli [7]) | MIC (Pseudomonas aeruginosa [8]) | MIC (Acinetobacter baumannii) | MIC (Pseudomonas aeruginosa [9]) | MIC (Escherichia coli [10]) | other results
Cc1ccc(/C=C(\Oc2ccc3c(CN(CCO)CCO)cc(=O)oc3c2)C(=O)c2nccs2)cc1 | 63 µM (≈ 31.9 µg/mL) | 63 µM (≈ 31.9 µg/mL) | 126 µM (≈ 63.8 µg/mL) | 63 µM (≈ 31.9 µg/mL) | 126 µM (≈ 63.8 µg/mL) | 63 µM (≈ 31.9 µg/mL) | 16 µM (≈ 8.11 µg/mL) | 253 µM (≈ 128 µg/mL) | 253 µM (≈ 128 µg/mL) | 505 µM (≈ 256 µg/mL) | 126 µM (≈ 63.8 µg/mL) | –
Cc1ccc2c(/C=C(\Oc3ccc4c(CN(CCO)CCO)cc(=O)oc4c3)C(=O)c3nccs3)c[nH]c2c1 | 117 µM (≈ 63.8 µg/mL) | 15 µM (≈ 8.18 µg/mL) | 29 µM (≈ 15.8 µg/mL) | 7 µM (≈ 3.82 µg/mL) | 117 µM (≈ 63.8 µg/mL) | 235 µM (≈ 128 µg/mL) | 235 µM (≈ 128 µg/mL) | 117 µM (≈ 63.8 µg/mL) | 117 µM (≈ 63.8 µg/mL) | 59 µM (≈ 32.2 µg/mL) | 235 µM (≈ 128 µg/mL) | –
O=C(/C(=C/c1ccccc1)Oc1ccc2c(CN(CCO)CCO)cc(=O)oc2c1)c1nccs1 | 130 µM (≈ 64 µg/mL) | 130 µM (≈ 64 µg/mL) | 260 µM (≈ 128 µg/mL) | 1040 µM (≈ 512 µg/mL) | 1040 µM (≈ 512 µg/mL) | 1040 µM (≈ 512 µg/mL) | 1040 µM (≈ 512 µg/mL) | 520 µM (≈ 256 µg/mL) | 1040 µM (≈ 512 µg/mL) | 520 µM (≈ 256 µg/mL) | 260 µM (≈ 128 µg/mL) | –
O=C(/C(=C/c1ccc(Br)cc1)Oc1ccc2c(CN(CCO)CCO)cc(=O)oc2c1)c1nccs1 | 136 µM (≈ 77.7 µg/mL) | 136 µM (≈ 77.7 µg/mL) | 68 µM (≈ 38.9 µg/mL) | 272 µM (≈ 155 µg/mL) | 272 µM (≈ 155 µg/mL) | 1090 µM (≈ 621 µg/mL) | 1090 µM (≈ 621 µg/mL) | 272 µM (≈ 155 µg/mL) | 543 µM (≈ 310 µg/mL) | 1090 µM (≈ 621 µg/mL) | 543 µM (≈ 310 µg/mL) | –
O=C(/C(=C/c1c[nH]c2ccccc12)Oc1ccc2c(CN(CCO)CCO)cc(=O)oc2c1)c1nccs1 | 15 µM (≈ 7.97 µg/mL) | 60 µM (≈ 31.9 µg/mL) | 120 µM (≈ 63.8 µg/mL) | 120 µM (≈ 63.8 µg/mL) | 120 µM (≈ 63.8 µg/mL) | 60 µM (≈ 31.9 µg/mL) | 241 µM (≈ 128 µg/mL) | 241 µM (≈ 128 µg/mL) | 482 µM (≈ 256 µg/mL) | 482 µM (≈ 256 µg/mL) | 241 µM (≈ 128 µg/mL) | –
O=C(/C(=C/c1ccc(Cl)cc1Cl)Oc1ccc2c(CN(CCO)CCO)cc(=O)oc2c1)c1nccs1 | 7 µM (≈ 3.93 µg/mL) | 228 µM (≈ 128 µg/mL) | 228 µM (≈ 128 µg/mL) | 456 µM (≈ 256 µg/mL) | 456 µM (≈ 256 µg/mL) | 228 µM (≈ 128 µg/mL) | 228 µM (≈ 128 µg/mL) | 114 µM (≈ 64 µg/mL) | 114 µM (≈ 64 µg/mL) | 228 µM (≈ 128 µg/mL) | 456 µM (≈ 256 µg/mL) | –
O=C(/C(=C/c1ccc([N+](=O)[O-])cc1)Oc1ccc2c(CN(CCO)CCO)cc(=O)oc2c1)c1nccs1 | 7 µM (≈ 3.76 µg/mL) | 119 µM (≈ 64 µg/mL) | 119 µM (≈ 64 µg/mL) | 60 µM (≈ 32.3 µg/mL) | 119 µM (≈ 64 µg/mL) | 238 µM (≈ 128 µg/mL) | 119 µM (≈ 64 µg/mL) | 476 µM (≈ 256 µg/mL) | 238 µM (≈ 128 µg/mL) | 238 µM (≈ 128 µg/mL) | 119 µM (≈ 64 µg/mL) | –
COc1ccc(/C=C(\Oc2ccc3c(CN(CCO)CCO)cc(=O)oc3c2)C(=O)c2nccs2)cc1 | 4 µM (≈ 2.09 µg/mL) | 61 µM (≈ 31.9 µg/mL) | 61 µM (≈ 31.9 µg/mL) | 122 µM (≈ 63.8 µg/mL) | 122 µM (≈ 63.8 µg/mL) | 61 µM (≈ 31.9 µg/mL) | 15 µM (≈ 7.84 µg/mL) | 122 µM (≈ 63.8 µg/mL) | 244 µM (≈ 128 µg/mL) | 244 µM (≈ 128 µg/mL) | 244 µM (≈ 128 µg/mL) | Activity (Staphylococcus aureus [11]): <10 CFU/ml; Activity (L02): Non-Toxic; Activity (RAW264.7): Non-Toxic; Activity (Cell membrane): Active; Activity (Staphylococcus aureus [12]): Active; Activity (DNA [13]): Active; Activity (DNA [14]): Active; Activity (DNA [15]): Active; MIC (Enterococcus faecalis [16]): 1.906 10^-3mM; MIC (Klebsiella pneumoniae [17]): 0.953 10^-3mM; MIC (Escherichia coli [18]): 0.234 10^-3mM; fractional inhibitory concentration index (FICI) (Staphylococcus aureus [19]): 0.45; fractional inhibitory concentration index (FICI) (Enterococcus faecalis [20]): 1.34; fractional inhibitory concentration index (FICI) (Klebsiella pneumoniae [21]): 0.58; fractional inhibitory concentration index (FICI) (Escherichia coli [22]): 0.51
